Experimental data taken from ChEMBL document CHEMBL2396550, “Manzamine A, a marine-derived alkaloid, inhibits accumulation of cholesterol ester in macrophages and suppresses hyperlipidemia and atherosclerosis in vivo” (Bioorg Med Chem, 2013).
Active and inactive are the calls of the source. No cut-off for these calls is given here.

Columns and labels:
[1] = test system: MDM; test: Antihyperlipidemic activity in human MDM assessed as inhibition of acetylated LDL-induced [3H]-cholesterol ester accumulation at 20 uM after 24 hrs by radioscanner analysis in presence of [3H]-oleate-conjugated BSA; assay type: functional
Procedure, shortened: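 Monocytes were isolated from healthy-volunteer blood on Ficoll, allowed to adhere for 1 h, then differentiated for 7 days into macrophages in DMEM with 10% pooled human serum. The macrophages were incubated for 24 h at 37 °C in 5% CO2 with 50 μg/mL AcLDL, 0.1 mM BSA-conjugated [3H]oleate and 20 μM sample. Cellular lipids were extracted, [3H]CE was separated by TLC, and it was quantified by radioscanner.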

[2] = test system: Mus musculus; test: Antiatherosclerotic activity in apoE-deficient C57BL/6 mouse assessed as decrease in atherosclerotic lesion size in aortic sinus at 30 mg/kg/day administered through feeding measured after 80 days by oil red O/hematoxylin staining assay relative to control; assay type: functional; design: scale not given: the % may be the effect or the level left
[3] = test system: Mus musculus; test: Antiatherosclerotic activity in apoE-deficient C57BL/6 mouse assessed as decrease in plasma triglyceride level at 30 mg/kg/day administered through feeding measured after 80 days relative to control; assay type: functional; design: scale not given: the % may be the effect or the level left
[4] = test system: Mus musculus; test: Antiatherosclerotic activity in apoE-deficient C57BL/6 mouse assessed as decrease in plasma LDL cholesterol level at 30 mg/kg/day administered through feeding measured after 80 days relative to control; assay type: functional; design: scale not given: the % may be the effect or the level left
[5] = test system: Mus musculus; test: Antiatherosclerotic activity in apoE-deficient C57BL/6 mouse assessed as decrease in plasma free cholesterol level at 30 mg/kg/day administered through feeding measured after 80 days relative to control; assay type: functional; design: scale not given: the % may be the effect or the level left
[6] = test system: Mus musculus; test: Antiatherosclerotic activity in apoE-deficient C57BL/6 mouse assessed as decrease in total plasma cholesterol level at 30 mg/kg/day administered through feeding measured after 80 days relative to control; assay type: functional; design: scale not given: the % may be the effect or the level left
[7] = (§1) Inhibition of microsomal ACAT in apoE-deficient mouse peritoneal macrophage using [14C]oleoyl-CoA as substrate assessed as formation of cholesteryl [14C]-oleate […] by TLC analysis
[8] = organism: Mus musculus; test: as §1
[9] = (§2) Antihyperlipidemic activity in apoE-deficient mouse peritoneal macrophages assessed as inhibition of acetylated LDL-induced [3H]-cholesterol ester accumulation after 24 hrs by radioscanner analysis in presence of [3H]-oleate-conjugated BSA; assay type: functional, cell-based; conditions: Peritoneal macrophage cell
Procedure, shortened: (§3)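 Peritoneal macrophages from apoE-deficient mice, cultured in DMEM with 10% pooled human serum, 37 °C, 5% CO2. [3H]CE accumulation after AcLDL loading was measured by the [3H]oleate/TLC method.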

[10] = test system: Peritoneal macrophage cell; test: as §2; assay type: functional, cell-based; procedure, shortened: as §3
[11] = target: T1, Sterol O-acyltransferase 2 (Homo sapiens) (UniProt O75908); test: (§4) Non-competitive inhibition of human microsomal ACAT2 overexpressed in CHO cells using [14C]oleoyl-CoA as substrate assessed as formation of cholesteryl [14C]-oleate […]
T1 sequence (whole entry): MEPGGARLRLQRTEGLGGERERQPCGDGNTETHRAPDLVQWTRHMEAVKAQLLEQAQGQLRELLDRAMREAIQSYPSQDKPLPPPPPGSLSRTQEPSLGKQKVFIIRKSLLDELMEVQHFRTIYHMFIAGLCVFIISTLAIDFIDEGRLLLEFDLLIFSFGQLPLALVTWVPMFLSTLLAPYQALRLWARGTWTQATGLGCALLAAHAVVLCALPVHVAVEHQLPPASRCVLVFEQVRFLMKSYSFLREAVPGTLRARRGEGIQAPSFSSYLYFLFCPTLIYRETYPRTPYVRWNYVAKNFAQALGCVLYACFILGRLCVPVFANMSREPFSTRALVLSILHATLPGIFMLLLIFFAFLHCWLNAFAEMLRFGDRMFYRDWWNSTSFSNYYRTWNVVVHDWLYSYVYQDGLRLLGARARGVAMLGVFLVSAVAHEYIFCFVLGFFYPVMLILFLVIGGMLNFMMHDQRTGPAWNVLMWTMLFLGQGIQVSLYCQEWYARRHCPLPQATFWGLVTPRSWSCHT

[12] = target: T2, Sterol O-acyltransferase 2 (Homo sapiens, UniProt O75908); test: as §4
T2 sequence (O75908 whole entry): T1 sequence (whole entry)

[13] = target: T3, Sterol O-acyltransferase 1 (Homo sapiens) (UniProt P35610); test: (§5) Non-competitive inhibition of human microsomal ACAT1 overexpressed in CHO cells using [14C]oleoyl-CoA as substrate assessed as formation of cholesteryl [14C]-oleate […]
T3 sequence (whole entry): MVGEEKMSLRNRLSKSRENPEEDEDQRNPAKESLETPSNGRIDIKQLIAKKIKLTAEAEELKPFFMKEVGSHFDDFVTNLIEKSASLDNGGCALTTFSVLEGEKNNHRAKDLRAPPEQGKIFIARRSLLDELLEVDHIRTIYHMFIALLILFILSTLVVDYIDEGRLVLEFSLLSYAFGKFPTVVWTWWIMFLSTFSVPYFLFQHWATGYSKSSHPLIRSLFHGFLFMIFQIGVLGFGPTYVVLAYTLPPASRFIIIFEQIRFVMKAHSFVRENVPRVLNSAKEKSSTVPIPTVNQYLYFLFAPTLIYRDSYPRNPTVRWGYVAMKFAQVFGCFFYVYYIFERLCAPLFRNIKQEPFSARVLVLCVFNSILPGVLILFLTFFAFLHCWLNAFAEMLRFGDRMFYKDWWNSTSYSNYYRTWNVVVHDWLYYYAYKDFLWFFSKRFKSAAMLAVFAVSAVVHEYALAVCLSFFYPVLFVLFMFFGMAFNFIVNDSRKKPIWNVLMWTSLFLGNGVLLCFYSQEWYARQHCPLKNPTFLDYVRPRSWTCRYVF

[14] = target: T4, Sterol O-acyltransferase 1 (Homo sapiens, UniProt P35610); test: as §5
T4 sequence (P35610 whole entry): T3 sequence (whole entry)

[15] = test system: MDM; test: Effect on ACAT expression in human MDM at 5 to 30 uM after 24 hrs by immunoblot analysis; assay type: functional
Procedure, shortened: (§6)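 HMDMs exposed 24 h to graded compound concentrations, solubilised in 1% Triton X-100, boiled in SDS sample buffer, then N-glycosidase-treated at 37 °C for 24 h. 10 μg protein run on 10% SDS-PAGE and immunoblotted for human ACAT-1, SR-A (E5) or SR-BI, with β-actin reprobe; band density quantified.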

[16] = test system: CHO; test: Antihyperlipidemic activity in CHO cells overexpressing human ACAT2 assessed as inhibition of [3H]-cholesterol ester accumulation after 24 hrs by radioscanner analysis in presence of [3H]-oleate-conjugated BSA; assay type: functional, cell-based; conditions: Cricetulus griseus
Procedure, shortened: (§7)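 CHO cells stably overexpressing human ACAT-1 or ACAT-2, grown in F-12 HAM with 10% FCS and G418 800 μg/mL. Incubated 24 h in medium with 10% FCS, 0.1 mM [3H]oleate–BSA and graded compound concentrations; no AcLDL. Lipids extracted, [3H]CE separated by TLC and counted by radioscanner.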

[17] = test system: CHO; test: Antihyperlipidemic activity in CHO cells overexpressing human ACAT1 assessed as inhibition of [3H]-cholesterol ester accumulation after 24 hrs by radioscanner analysis in presence of [3H]-oleate-conjugated BSA; assay type: functional, cell-based; conditions: Cricetulus griseus; procedure, shortened: as §7
[18] = test system: MDM; test: Effect on scavenger receptor-A expression in human MDM at 5 to 30 uM after 24 hrs by immunoblot analysis; assay type: functional; procedure, shortened: as §6
[19] = test system: MDM; test: Effect on scavenger receptor-B1 expression in human MDM at 5 to 30 uM after 24 hrs by immunoblot analysis; assay type: functional; procedure, shortened: as §6
[20] = Cytotoxicity against human MDM assessed as cell viability at 50 uM after 24 hrs by WST-8 assay
Procedure, shortened: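 HMDMs seeded at 1×10^4 per well, treated with compound; viability read by WST-8 assay.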

[21] = test system: MDM; test: Inhibition of endocytic [125I]-acetylated LDL uptake in human MDM at 50 uM after 5 hrs; assay type: functional
Procedure, shortened: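 Day-7 HMDMs in DMEM with 3% BSA, incubated 5 h at 37 °C with 125I-AcLDL (50 μg/mL, 600 cpm/ng) plus compound. Degradation was measured as TCA-soluble, AgNO3-cleared medium radioactivity. Cell-associated counts came from 0.1 M NaOH lysates after ice-cold PBS/1% BSA washes and were normalised to protein.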

[22] = Cytotoxicity against human MDM assessed as inhibition of acetylated LDL-induced [3H]-triglyceride synthesis at 50 uM after 24 hrs by radioscanner analysis in presence of [3H]-oleate-conjugated BSA
Procedure, shortened: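 HMDMs incubated 24 h with AcLDL 50 μg/mL and 0.1 mM [3H]oleate–BSA with or without compound; extracted lipids assayed for TG-[3H]oleate radioactivity.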

[23] = Cytotoxicity against human MDM assessed as change in cell morphology at 50 uM
[24] = (§8) Antihyperlipidemic activity in human MDM assessed as inhibition of acetylated LDL-induced [3H]-cholesterol ester accumulation after 24 hrs by radioscanner analysis in presence of [3H]-oleate-conjugated BSA; assay type: functional
Procedure, shortened: (§9)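 Human monocytes from healthy volunteer blood by Ficoll, adhered 1 h, differentiated 7 days in DMEM with 10% pooled human serum. Monolayers incubated 24 h with AcLDL 50 μg/mL plus 0.1 mM [3H]oleate–BSA with or without compound; lipids extracted, [3H]cholesteryl oleate separated by TLC and counted by radioscanner.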

[25] = test system: MDM; test: as §8; assay type: functional; procedure, shortened: as §9
[26] = target: T3, Sterol O-acyltransferase 1 (Homo sapiens); test: (§10) Non-competitive inhibition of microsomal ACAT in human MDM using [14C]oleoyl-CoA as substrate assessed as formation of cholesteryl [14C]-oleate […]
[27] = target: T4, Sterol O-acyltransferase 1; test: as §10
[28] = target: T2, Sterol O-acyltransferase 2; test: Inhibition of ACAT2 in human MDM assessed as inhibition of acetylated LDL-induced cholesterol ester accumulation after 1 hr by HPLC analysis
[29] = target: T4, Sterol O-acyltransferase 1
[30] = target: T4, Sterol O-acyltransferase 1; test: Inhibition of macrophage ACAT (unknown origin)
[31] = Inhibition of microsomal ACAT in cholesterol-fed JW rabbit intestine using [14C]oleoyl-CoA as substrate incubated for 5 mins prior to substrate addition measured after 5 to 10 mins by liquid scintillation counting analysis; assay type: microsomes, Oryctolagus cuniculus
[32] = target: T2, Sterol O-acyltransferase 2; test: Inhibition of macrophage ACAT2 (unknown origin)
[33] = target: T4, Sterol O-acyltransferase 1; test: Inhibition of ACAT1 (unknown origin)

Compound: c1ccc2c(c1)[nH]c1cnccc12
- inhibition [1]: Active

Compound: O[C@]12C=C(c3nccc4c3[nH]c3ccccc34)[C@@H]3CCN(CCCC/C=C\CC1)C[C@@]31C[C@@H]3/C=C\CCCCN3[C@H]12 [MANZAMINE A]
- Activity [2]: 45%
- Activity [3]: 50%
- Activity [4]: 40%
- Activity [5]: 20%
- Activity [6]: 40%
- IC50 [7]: 5.8 µM
- inhibition [8]: Dose-dependent effect
- IC50 [9]: 6.2 µM
- inhibition [10]: Dose-dependent effect
- inhibition [11]: Dose-dependent effect
- IC50 [12]: 4.8 µM
- inhibition [13]: Dose-dependent effect
- IC50 [14]: 6.2 µM
- Activity [15]: inactive
- inhibition [16]: Dose-dependent effect
- inhibition [17]: Dose-dependent effect
- Activity [18]: inactive
- Activity [19]: inactive
- Activity [20]: Toxic
- inhibition [21]: Active
- Activity [22]: Toxic
- Activity [23]: Toxic
- IC50 [24]: 4.1 µM
- inhibition [25]: Dose-dependent effect
- inhibition [1]: Active
- inhibition [26]: Dose-dependent effect
- IC50 [27]: 6.4 µM

Compound: O=CC1=C[C@@]2(O)CC/C=C\CCCCN3CC[C@@H]1[C@]1(C[C@@H]4/C=C\CCCCN4[C@H]12)C3
- inhibition [1]: Active

Compound: O=C1CCCN2[C@@H]3[C@@]45CN6CCCC/C=C\CC[C@@]3(C=C(c3nccc7c3[nH]c3ccccc37)[C@@H]4CC6)O[C@]2(CC1)C5
- inhibition [1]: Active

Compound: O[C@H]1/C=C/C[C@]2(O)C=C(c3nccc4c3[nH]c3ccccc34)[C@@H]3CCN(CCCC1)C[C@@]31C[C@@H]3/C=C\CCCCN3[C@H]12
- inhibition [1]: Active

Compound: CC(C)c1cc(C(C)C)c(CC(=O)NS(=O)(=O)Oc2c(C(C)C)cccc2C(C)C)c(C(C)C)c1 [AVASIMIBE]
- IC50 [28]: 9.2 µM
- IC50 [29]: 23.5 µM

Compound: Oc1ccc2[nH]c3c(C4=C[C@@]5(O)CC/C=C\CCCCN6CCC4[C@]4(C[C@@H]7/C=C\CCCCN7[C@H]45)C6)nccc3c2c1 (some centres undefined)
- inhibition [1]: Active

Compound: CCCCCCCCCN(CC(C)(C)C)C(=O)N[C@H]1CCCC[C@@H]1OC(=O)CCNC(=O)[C@@H]1OC(C)(C)OCC1(C)C
- IC50 [30]: 0.032 µM

Compound: CN(C)c1ccc(NC(=O)N(C[C@H]2CC[C@H](CN(C(=O)Nc3ccc(N(C)C)cc3)C3CCCCC3)CC2)C2CCCCC2)cc1
- IC50 [31]: 0.0076 µM

Compound: Oc1cccc2c1[nH]c1c(C3=C[C@@]4(O)CC/C=C\CCCCN5CC[C@@H]3[C@]3(CC6/C=C\CCCCN6[C@H]34)C5)nccc12 (some centres undefined)
- inhibition [1]: Active

Compound: CCCCCCCCN1CCc2c(C)c(CC(=O)O)c(C)c(NC(=O)C(C)(C)C)c21 [PACTIMIBE]
- IC50 [32]: 3 µM
- IC50 [33]: 4.9 µM
